≈ marks a conversion by molar mass, not a printed value.
Legend:
Escherichia coli [1] = assay: Antimicrobial activity against qnrA1 expressing Escherichia coli J53/pN5 expressing porins by microdilution method; format: functional; conditions: for MIC: Escherichia coli, J53
How it was run: (§1)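 Microdilution MICs (μg/ml) of ciprofloxacin, levofloxacin or moxifloxacin against Enterobacteriaceae strains differing in qnrA1 carriage: qnrA1 cloned in pACYC184 in E. coli DH10B, natural qnrA1 plasmids transferred to E. coli J53, clinical K. pneumoniae, and qnrA1-negative isogenic controls.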

Escherichia coli [2] = assay: Antimicrobial activity against Escherichia coli DH10B/pACYC184 expressing porins by microdilution method; format: functional; conditions: for MIC: Escherichia coli, DH10B; how it was run: as §1
Escherichia coli [3] = assay: Antimicrobial activity against qnrA1 expressing Escherichia coli J53/p1960 expressing porins by microdilution method; format: functional; conditions: for MIC: Escherichia coli, J53; how it was run: as §1
Klebsiella pneumoniae [4] = assay: Antimicrobial activity against qnrA1 expressing Klebsiella pneumoniae1960 GyrA Ser83Phe mutant expressing porins by microdilution method; format: functional; conditions: for MIC: Klebsiella pneumoniae
Escherichia coli [5] = assay: Antimicrobial activity against Escherichia coli J53/p1132 negative expressing porins by microdilution method; format: functional; how it was run: as §1
Klebsiella pneumoniae [6] = assay: Antimicrobial activity against Klebsiella pneumoniae C2 GyrA Ser83Phe/ParC mutant expressing porins by microdilution method; format: functional
How it was run: (§2)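 Mutants were selected on Mueller-Hinton agar containing ciprofloxacin or moxifloxacin, with colonies allowed to grow for up to 96 h. Colonies recovered one concentration step below the MPC were tested for ciprofloxacin MIC (μg/ml) by microdilution.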

Klebsiella pneumoniae [7] = assay: Antimicrobial activity against Klebsiella pneumoniae C2/pMG252 GyrA Ser83Phe/ParC mutant expressing porins by microdilution method; format: functional; how it was run: as §2
Escherichia coli [8] = assay: Antimicrobial activity against Escherichia coli DH10B expressing porins by microdilution method; format: functional; conditions: for MIC: Escherichia coli, DH10B; how it was run: as §1
Klebsiella pneumoniae [9] = assay: Antimicrobial activity against Klebsiella pneumoniae C2 GyrA Ser83Phe mutant lacking porins by microdilution method; conditions: for MIC: Klebsiella pneumoniae, C2
Escherichia coli [10] = assay: Antimicrobial activity against qnrA1 expressing Escherichia coli DH10B GyrA/ParC mutant expressing porins by microdilution method; format: functional
Klebsiella pneumoniae [11] = assay: Antimicrobial activity against qnrA1 expressing Klebsiella pneumoniae N5 GyrA/ParC mutant expressing porins by microdilution method; format: functional
Klebsiella pneumoniae [12] = assay: Antimicrobial activity against qnrA1 expressing Klebsiella pneumoniae UAB1 GyrA/ParC mutant expressing porins by microdilution method; format: functional
Klebsiella pneumoniae [13] = assay: Antimicrobial activity against qnrA1 expressing Klebsiella pneumoniae 1132 GyrA/ParC mutant expressing porins by microdilution method; format: functional
Escherichia coli [14] = assay: Antimicrobial activity against qnrA1 expressing Escherichia coli J53/p1960 GyrA/ParC mutant expressing porins by microdilution method; format: functional
Escherichia coli [15] = assay: Antimicrobial activity against Escherichia coli J53 GyrA/ParC mutant expressing porins by microdilution method; format: functional
Klebsiella pneumoniae [16] = assay: Antimicrobial activity against qnrA1 expressing Klebsiella pneumoniae N5 expressing porins by microdilution method; format: functional; conditions: for MIC: Klebsiella pneumoniae, N5; how it was run: as §1
Escherichia coli [17] = assay: Antimicrobial activity against qnrA1 expressing Escherichia coli J53/pMG252 expressing porins by microdilution method; format: functional; conditions: for MIC: Escherichia coli, J53; how it was run: as §1
Klebsiella pneumoniae [18] = assay: Antimicrobial activity against qnrA1 expressing Klebsiella pneumoniae 1960 GyrA Ser83Phe/ParC mutant expressing porins by microdilution method; format: functional; how it was run: as §2
Klebsiella pneumoniae [19] = assay: Antimicrobial activity against qnrA1 expressing Klebsiella pneumoniae 1132 expressing porins by microdilution method; format: functional; conditions: for MIC: Klebsiella pneumoniae; how it was run: as §1
Escherichia coli [20] = assay: Antimicrobial activity against qnrA1 expressing Escherichia coli DH10B expressing porins by microdilution method; format: functional; conditions: for MIC: Escherichia coli, DH10B; how it was run: as §1
Klebsiella pneumoniae [21] = assay: Antimicrobial activity against qnrA1 expressing Klebsiella pneumoniae UAB1 expressing porins by microdilution method; format: functional; conditions: for MIC: Klebsiella pneumoniae, UAB1
Escherichia coli [22] = assay: Antimicrobial activity against Escherichia coli J53/p1132 negative GyrA/ParC mutant expressing porins by microdilution method; format: functional
Klebsiella pneumoniae [23] = assay: Antimicrobial activity against Klebsiella pneumoniae C2/pMG252 GyrA Ser83Phe mutant expressing porins by microdilution method; format: functional; conditions: for MIC: Klebsiella pneumoniae, C2
Escherichia coli [24] = assay: Antimicrobial activity against Escherichia coli J53 expressing porins by microdilution method; format: functional; how it was run: as §1
Escherichia coli [25] = assay: Antimicrobial activity against qnrA1 expressing Escherichia coli J53/pN5 GyrA/ParC mutant expressing porins by microdilution method; format: functional
How it was run: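 Broth microdilution MIC, in μg/ml, with ciprofloxacin, levofloxacin or moxifloxacin against the E. coli J53 transconjugant carrying qnrA1.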

Escherichia coli [26] = assay: Antimicrobial activity against qnrA1 expressing Escherichia coli J53/pMG252 GyrA/ParC mutant expressing porins by microdilution method; format: functional

COc1c(N2C[C@@H]3CCCN[C@@H]3C2)c(F)cc2c(=O)c(C(=O)O)cn(C3CC3)c12 [MOXIFLOXACIN]
MPC (Escherichia coli [1]): 4 µg/mL | MIC (Escherichia coli [1]): 0.125 µg/mL (≈ 0.311 µM) | MPC (Escherichia coli [2]): 0.06 µg/mL | MIC (Escherichia coli [2]): 0.002 µg/mL (≈ 0.00498 µM) | MPC (Escherichia coli [3]): 4 µg/mL | MIC (Escherichia coli [3]): 0.125 µg/mL (≈ 0.311 µM) | MIC (Klebsiella pneumoniae [4]): 2 µg/mL (≈ 4.98 µM) | MPC (Escherichia coli [5]): 0.25 µg/mL | MIC (Escherichia coli [5]; Escherichia coli, J53): 0.015 µg/mL (≈ 0.0374 µM) | MIC (Klebsiella pneumoniae [6]): 2 µg/mL (≈ 4.98 µM) | MIC (Klebsiella pneumoniae [7]): 32 µg/mL (≈ 79.7 µM) | MPC (Escherichia coli [8]): 0.06 µg/mL | MIC (Escherichia coli [8]): 0.002 µg/mL (≈ 0.00498 µM) | MPC (Klebsiella pneumoniae [9]): 4 µg/mL | MIC (Klebsiella pneumoniae [9]): 0.125 µg/mL (≈ 0.311 µM) | MIC (Escherichia coli [10]): 0.5 µg/mL (≈ 1.25 µM) | MIC (Klebsiella pneumoniae [11]): 4 µg/mL (≈ 9.96 µM) | MIC (Klebsiella pneumoniae [12]): 32 µg/mL (≈ 79.7 µM) | MIC (Klebsiella pneumoniae [13]): 16 µg/mL (≈ 39.9 µM) | MIC (Escherichia coli [14]): 4 µg/mL (≈ 9.96 µM) | MIC (Escherichia coli [15]): 0.5 µg/mL (≈ 1.25 µM) | MPC (Klebsiella pneumoniae [16]): 16 µg/mL | MIC (Klebsiella pneumoniae [16]): 0.5 µg/mL (≈ 1.25 µM) | MPC (Escherichia coli [17]): 4 µg/mL | MIC (Escherichia coli [17]): 0.5 µg/mL (≈ 1.25 µM) | MIC (Klebsiella pneumoniae [18]): 16 µg/mL (≈ 39.9 µM) | MPC (Klebsiella pneumoniae [19]): 32 µg/mL | MIC (Klebsiella pneumoniae [19]): 8 µg/mL (≈ 19.9 µM) | MPC (Escherichia coli [20]): 2 µg/mL | MIC (Escherichia coli [20]): 0.125 µg/mL (≈ 0.311 µM) | MPC (Klebsiella pneumoniae [21]): 32 µg/mL | MIC (Klebsiella pneumoniae [21]): 4 µg/mL (≈ 9.96 µM) | MIC (Escherichia coli [22]): 0.25 µg/mL (≈ 0.623 µM) | MIC (Klebsiella pneumoniae [23]): 1 µg/mL (≈ 2.49 µM) | MPC (Escherichia coli [24]): 0.125 µg/mL | MIC (Escherichia coli [24]; Escherichia coli, J53): 0.015 µg/mL (≈ 0.0374 µM)

O=C(O)c1cn(C2CC2)c2cc(N3CCNCC3)c(F)cc2c1=O [CIPROFLOXACIN]
MPC (Escherichia coli [1]): 4 µg/mL | MPC (Escherichia coli [2]): 0.015 µg/mL | MPC (Escherichia coli [3]): 4 µg/mL | MPC (Klebsiella pneumoniae [4]): 64 µg/mL | MIC (Klebsiella pneumoniae [4]): 1 µg/mL (≈ 3.02 µM) | MPC (Escherichia coli [5]): 0.06 µg/mL | MIC (Klebsiella pneumoniae [6]): 4 µg/mL (≈ 12.1 µM) | MIC (Klebsiella pneumoniae [7]): 64 µg/mL (≈ 193 µM) | MPC (Escherichia coli [8]): 0.015 µg/mL | MPC (Klebsiella pneumoniae [9]): 8 µg/mL | MIC (Klebsiella pneumoniae [9]): 0.25 µg/mL (≈ 0.754 µM) | MIC (Klebsiella pneumoniae [11]): 8 µg/mL (≈ 24.1 µM) | MIC (Klebsiella pneumoniae [12]): 16 µg/mL (≈ 48.3 µM) | MIC (Klebsiella pneumoniae [13]): 16 µg/mL (≈ 48.3 µM) | MPC (Klebsiella pneumoniae [16]): 4 µg/mL | MIC (Klebsiella pneumoniae [16]): 0.25 µg/mL (≈ 0.754 µM) | MPC (Escherichia coli [17]): 4 µg/mL | MIC (Klebsiella pneumoniae [18]): 32 µg/mL (≈ 96.6 µM) | MPC (Klebsiella pneumoniae [19]): 32 µg/mL | MIC (Klebsiella pneumoniae [19]): 4 µg/mL (≈ 12.1 µM) | MPC (Escherichia coli [20]): 2 µg/mL | MPC (Klebsiella pneumoniae [21]): 16 µg/mL | MIC (Klebsiella pneumoniae [21]): 2 µg/mL (≈ 6.04 µM) | MPC (Klebsiella pneumoniae [23]): 128 µg/mL | MIC (Klebsiella pneumoniae [23]): 2 µg/mL (≈ 6.04 µM) | MPC (Escherichia coli [24]): 0.06 µg/mL

C[C@H]1COc2c(N3CCN(C)CC3)c(F)cc3c(=O)c(C(=O)O)cn1c23.C[C@H]1COc2c(N3CCN(C)CC3)c(F)cc3c(=O)c(C(=O)O)cn1c23.O [LEVOFLOXACIN]
MPC (Escherichia coli [1]): 4 µg/mL | MIC (Escherichia coli [1]): 0.125 µg/mL | MPC (Escherichia coli [2]): 0.015 µg/mL | MIC (Escherichia coli [2]): 0.004 µg/mL | MPC (Escherichia coli [3]): 4 µg/mL | MIC (Escherichia coli [3]): 0.125 µg/mL | MPC (Klebsiella pneumoniae [4]): 64 µg/mL | MIC (Klebsiella pneumoniae [4]): 2 µg/mL | MPC (Escherichia coli [5]): 0.06 µg/mL | MIC (Klebsiella pneumoniae [6]): 8 µg/mL | MIC (Klebsiella pneumoniae [7]): 64 µg/mL | MPC (Escherichia coli [8]): 0.015 µg/mL | MIC (Escherichia coli [8]): 0.004 µg/mL | MPC (Klebsiella pneumoniae [9]): 8 µg/mL | MIC (Klebsiella pneumoniae [9]): 0.25 µg/mL | MIC (Escherichia coli [25]): 4 µg/mL | MIC (Klebsiella pneumoniae [11]): 8 µg/mL | MIC (Klebsiella pneumoniae [12]): 16 µg/mL | MIC (Klebsiella pneumoniae [13]): 16 µg/mL | MIC (Escherichia coli [14]): 2 µg/mL | MPC (Klebsiella pneumoniae [16]): 4 µg/mL | MPC (Escherichia coli [17]): 4 µg/mL | MIC (Escherichia coli [17]): 0.25 µg/mL | MIC (Klebsiella pneumoniae [18]): 64 µg/mL | MPC (Klebsiella pneumoniae [19]): 32 µg/mL | MIC (Klebsiella pneumoniae [19]): 4 µg/mL | MPC (Escherichia coli [20]): 2 µg/mL | MIC (Escherichia coli [20]): 0.125 µg/mL | MPC (Klebsiella pneumoniae [21]): 16 µg/mL | MIC (Klebsiella pneumoniae [21]): 2 µg/mL | MIC (Escherichia coli [26]): 2 µg/mL | MPC (Klebsiella pneumoniae [23]): 128 µg/mL | MIC (Klebsiella pneumoniae [23]): 2 µg/mL | MPC (Escherichia coli [24]): 0.06 µg/mL

From ChEMBL document CHEMBL1144466, “Mutant prevention concentrations of fluoroquinolones for Enterobacteriaceae expressing the plasmid-carried quinolone resistance determinant qnrA1” (2007)
